Assay results from ChEMBL document CHEMBL1255417, “Correlation between in vitro activity of posaconazole and in vivo efficacy against Rhizopus oryzae infection in mice” (Antimicrob Agents Chemother, 2010).
In brackets after ≈: the same amount, converted by molar mass. Activity calls are given as the source filed them. The rule behind the calls is not given here.

Key:
Rhizopus arrhizus [1] = experiment: Antifungal activity against drug-susceptible Rhizopus oryzae UTHSC 06-89 at 5 ug by disk diffusion assay; assay type: functional; conditions: read-out: DIZ
Rhizopus arrhizus [2] = experiment: Antifungal activity against drug-intermediate Rhizopus oryzae UTHSC 05-3032 after 24 to 48 hrs; assay type: functional
Rhizopus arrhizus [3] = experiment: Antifungal activity against drug-susceptible Rhizopus oryzae UTHSC 05-3111 by broth microdilution method; assay type: functional
Procedure, shortened: (§1)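 Posaconazole MIC in ug/ml, determined by broth microdilution following the CLSI guidelines for moulds (M38-A2).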

Rhizopus arrhizus [4] = experiment: Antifungal activity against drug-susceptible Rhizopus oryzae UTHSC 06-89 infected in OF1 mouse assessed as reduction in brain fungal load at 10-30 mg/kg, po bid; assay type: functional, organism-based
Rhizopus arrhizus [5] = experiment: Antifungal activity against drug-susceptible Rhizopus oryzae UTHSC 06-329 by broth microdilution method; assay type: functional; procedure, shortened: as §1
Rhizopus arrhizus [6] = experiment: Antifungal activity against drug-susceptible Rhizopus oryzae UTHSC 02-2882 by broth microdilution method; assay type: functional
Procedure, shortened: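 Broth microdilution MIC in µg/ml, run per the CLSI (formerly NCCLS) guideline for filamentous fungi, M38-A2.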

Rhizopus arrhizus [7] = experiment: Antifungal activity against drug-intermediate Rhizopus oryzae UTHSC 03-3165 after 24 to 48 hrs; assay type: functional
Rhizopus arrhizus [8] = experiment: Antifungal activity against drug-susceptible Rhizopus oryzae UTHSC 03-51 infected in OF1 mouse assessed as increase in mouse survival at 20-30 mg/kg, po bid treated 24 hrs after fungal infection; assay type: functional, organism-based
Procedure, shortened: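 Male OF1 mice (30 g) immunosuppressed 1 day before infection with cyclophosphamide 200 mg/kg i.p. plus 5-fluorouracil 150 mg/kg i.v.; challenged i.v. via tail vein with 2 × 10^4 CFU; oral gavage twice daily for 7 days from 24 h post-challenge; ceftazidime 5 mg/day s.c. days 1–7; untreated controls; 10 mice/group; survival checked daily to day 20.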

Rhizopus arrhizus [9] = experiment: Antifungal activity against drug-susceptible Rhizopus oryzae UTHSC 04-1241 by broth microdilution method; assay type: functional
Procedure, shortened: (§2)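 CLSI broth microdilution for filamentous fungi (M38-A2); MIC recorded in µg/ml against clinical isolates; breakpoints applied at 24 h.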

Rhizopus arrhizus [10] = experiment: Antifungal activity against drug-susceptible Rhizopus oryzae UTHSC 06-1080 by broth microdilution method; assay type: functional; procedure, shortened: as §1
Rhizopus arrhizus [11] = experiment: Antifungal activity against drug-susceptible Rhizopus oryzae UTHSC 06-2374 at 5 ug by disk diffusion assay; assay type: functional; conditions: read-out: DIZ
Procedure, shortened: (§3)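 Neo-Sensitabs tablet diffusion on Mueller-Hinton agar, run per the mould guidelines. Tablets are 9 mm in diameter and carry 5 ug posaconazole. The read-out is the inhibition zone diameter in mm.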

Rhizopus arrhizus [12] = experiment: Antifungal activity against drug-susceptible Rhizopus oryzae UTHSC 04-1220 by broth microdilution method; assay type: functional; procedure, shortened: as §2
Rhizopus arrhizus [13] = experiment: Antifungal activity against drug-susceptible Rhizopus oryzae UTHSC 03-3110 after 24 to 48 hrs; assay type: functional
Procedure, shortened: (§4)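 Minimum fungicidal concentration: 20 µl from each microdilution well showing complete inhibition (optically clear) plated on potato dextrose agar, incubated 35°C for 24 to 48 h; MFC taken as lowest drug concentration giving no growth.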

Rhizopus arrhizus [14] = experiment: Antifungal activity against drug-intermediate Rhizopus oryzae UTHSC 05-3032 infected in OF1 mouse assessed as reduction in kidney fungal load at 10-30 mg/kg, po bid treated 24 hrs after fungal infection; assay type: functional, organism-based
Procedure, shortened: (§5)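 Tissue burden in immunosuppressed male OF1 mice, using cyclophosphamide 200 mg/kg i.p. plus 5-fluorouracil 150 mg/kg i.v. on day −1. Mice received 2 × 10^4 CFU i.v. by tail vein, then oral gavage at 10, 20 or 30 mg/kg BID from 24 h post-challenge, with ceftazidime cover; untreated controls. Groups of 10 were killed on day 4. Kidneys and brains were homogenized in 2 ml saline, serially diluted 10-fold, plated on PDA and counted after 24 h at 35°C.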

Rhizopus arrhizus [15] = experiment: Antifungal activity against drug-intermediate Rhizopus oryzae UTHSC 05-3032 infected in OF1 mouse assessed as increase in mouse survival at 20-30 mg/kg, po bid treated 24 hrs after fungal infection; assay type: functional, organism-based
Procedure, shortened: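 Survival model in male OF1 mice, 30 g. Mice were immunosuppressed 1 day before infection with cyclophosphamide 200 mg/kg i.p. plus 5-fluorouracil 150 mg/kg i.v., then infected i.v. via lateral tail vein with 2 × 10^4 CFU in 0.2 ml saline. Oral gavage at 10, 20 or 30 mg/kg BID began 24 h post-challenge for 7 days. Ceftazidime 5 mg/day s.c. was given days 1–7. Groups of 10 were checked daily for 20 days; untreated controls.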

Rhizopus arrhizus [16] = experiment: Antifungal activity against drug-susceptible Rhizopus oryzae UTHSC 05-3132 after 24 to 48 hrs; assay type: functional
Procedure, shortened: (§6)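 Minimum fungicidal concentration taken from the broth microdilution plates. From each well with complete inhibition (optically clear), 20 ul is plated on potato dextrose agar. Plates are incubated at 35°C for 24 to 48 h. The MFC is the lowest drug concentration giving no growth.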

Rhizopus arrhizus [17] = experiment: Antifungal activity against drug-susceptible Rhizopus oryzae UTHSC 04-1220 at 5 ug by disk diffusion assay; assay type: functional; conditions: read-out: DIZ
Procedure, shortened: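 Neo-Sensitabs tablet diffusion on Mueller-Hinton agar, following guidelines for molds; 9 mm tablets containing 5 µg posaconazole; inhibition zone diameter measured in mm; zone breakpoints applied at 24 h.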

Rhizopus arrhizus [18] = experiment: Antifungal activity against drug-susceptible Rhizopus oryzae UTHSC 03-2970 after 24 to 48 hrs; assay type: functional
Rhizopus arrhizus [19] = experiment: Antifungal activity against drug-susceptible Rhizopus oryzae UTHSC 06-2457 after 24 to 48 hrs; assay type: functional; procedure, shortened: as §6
Rhizopus arrhizus [20] = experiment: Antifungal activity against drug-susceptible Rhizopus oryzae UTHSC 04-2459 by broth microdilution method; assay type: functional; procedure, shortened: as §2
Rhizopus arrhizus [21] = experiment: Antifungal activity against drug-susceptible Rhizopus oryzae UTHSC 03-228 after 24 to 48 hrs; assay type: functional
Rhizopus arrhizus [22] = experiment: Antifungal activity against drug-susceptible Rhizopus oryzae UTHSC 06-4133 by broth microdilution method; assay type: functional; procedure, shortened: as §1
Rhizopus arrhizus [23] = experiment: Antifungal activity against drug-susceptible Rhizopus oryzae UTHSC 06-3913 at 5 ug by disk diffusion assay; assay type: functional; conditions: read-out: DIZ; procedure, shortened: as §3
Rhizopus arrhizus [24] = experiment: Antifungal activity against drug-susceptible Rhizopus oryzae UTHSC 05-197 after 24 to 48 hrs; assay type: functional; procedure, shortened: as §4
Rhizopus arrhizus [25] = experiment: Antifungal activity against drug-susceptible Rhizopus oryzae UTHSC 03-299 after 24 to 48 hrs; assay type: functional
Rhizopus arrhizus [26] = experiment: Antifungal activity against drug-susceptible Rhizopus oryzae UTHSC 06-89 infected in OF1 mouse assessed as reduction in kidney fungal load at 10-30 mg/kg, po bid; assay type: functional, organism-based
Rhizopus arrhizus [27] = experiment: Antifungal activity against drug-intermediate Rhizopus oryzae UTHSC 07-365 infected in OF1 mouse assessed as reduction in kidney fungal load at 10-30 mg/kg, po bid treated 24 hrs after fungal infection; assay type: functional, organism-based; procedure, shortened: as §5
Rhizopus arrhizus [28] = experiment: Antifungal activity against drug-intermediate Rhizopus oryzae UTHSC 07-365 at 5 ug by disk diffusion assay; assay type: functional; conditions: UTHSC 07-365, read-out: DIZ
Procedure, shortened: (§7)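 Neo-Sensitabs tablet diffusion on Mueller-Hinton agar, following the guidelines for molds. Tablets were 9 mm in diameter and held 5 µg of drug. The read-out was inhibition zone diameter in mm.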

Rhizopus arrhizus [29] = experiment: Antifungal activity against drug-susceptible Rhizopus oryzae UTHSC 05-3111 after 24 to 48 hrs; assay type: functional; procedure, shortened: as §6
Rhizopus arrhizus [30] = experiment: Antifungal activity against drug-intermediate Rhizopus oryzae UTHSC 05-3032 at 5 ug by disk diffusion assay; assay type: functional; conditions: read-out: DIZ; procedure, shortened: as §7

SMILES: CC[C@@H]([C@H](C)O)n1ncn(-c2ccc(N3CCN(c4ccc(OC[C@@H]5CO[C@@](Cn6cncn6)(c6ccc(F)cc6F)C5)cc4)CC3)cc2)c1=O [POSACONAZOLE]
- zone of inhibition at 5 µg/disc (Rhizopus arrhizus [1]): 23 mm
- MFC (Rhizopus arrhizus [2]): > 16 µg/mL
- MIC (Rhizopus arrhizus [3]): 0.25 µg/mL (≈ 0.357 µM)
- Activity (Rhizopus arrhizus [4]): Active
- MIC (Rhizopus arrhizus [5]): 0.5 µg/mL (≈ 0.713 µM)
- MIC (Rhizopus arrhizus [6]): 0.25 µg/mL (≈ 0.357 µM)
- MFC (Rhizopus arrhizus [7]): 16 µg/mL (≈ 22.8 µM)
- Activity (Rhizopus arrhizus [8]): Active
- MIC (Rhizopus arrhizus [9]): 0.5 µg/mL (≈ 0.713 µM)
- MIC (Rhizopus arrhizus [10]): 1 µg/mL (≈ 1.43 µM)
- zone of inhibition at 5 µg/disc (Rhizopus arrhizus [11]): 23 mm
- MIC (Rhizopus arrhizus [12]): 0.5 µg/mL (≈ 0.713 µM)
- MFC (Rhizopus arrhizus [13]): 1 µg/mL (≈ 1.43 µM)
- Activity (Rhizopus arrhizus [14]): inactive
- Activity (Rhizopus arrhizus [15]): Active
- MFC (Rhizopus arrhizus [16]): 0.5 µg/mL (≈ 0.713 µM)
- zone of inhibition at 5 µg/disc (Rhizopus arrhizus [17]): 20 mm
- MFC (Rhizopus arrhizus [18]): 4 µg/mL (≈ 5.71 µM)
- MFC (Rhizopus arrhizus [19]): > 16 µg/mL
- MIC (Rhizopus arrhizus [20]): 1 µg/mL (≈ 1.43 µM)
- MFC (Rhizopus arrhizus [21]): 1 µg/mL (≈ 1.43 µM)
- MIC (Rhizopus arrhizus [22]): 0.5 µg/mL (≈ 0.713 µM)
- zone of inhibition at 5 µg/disc (Rhizopus arrhizus [23]): 20 mm
- MFC (Rhizopus arrhizus [24]): 0.5 µg/mL (≈ 0.713 µM)
- MFC (Rhizopus arrhizus [25]): > 16 µg/mL
- Activity (Rhizopus arrhizus [26]): Active
- Activity (Rhizopus arrhizus [27]): Active
- zone of inhibition at 5 µg/disc (Rhizopus arrhizus [28]): 15 mm
- MFC (Rhizopus arrhizus [29]): 2 µg/mL (≈ 2.85 µM)
- zone of inhibition at 5 µg/disc (Rhizopus arrhizus [30]): 14 mm
